Shown are actives, neighbours in structure and some others; about 4.9% of the full set was active somewhere.
STAT1 inh: inhibitors of IFN-gamma induced STAT1 signaling; NIH 3T3 STAT1-luciferase reporter, luminescence; inhibition, % at 5.5 µM; 200,000 tested, 0.35% active; AID 920;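 active = inhibition above a set limit, the mean inhibition across all tested compounds plus 3 SD, cut at about 34% in these data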
STAT3 blocker: STAT3 signaling inhibition; U3A cells, IL-6 STAT3-luciferase reporter, luminescence; host cell line lacks STAT1; inhibition, % at 5.5 µM; 190,000 tested, 0.89% active;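 active = inhibition above the mean inhibition across all screened compounds plus 3 SD, cut at about 44% in these data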
APP 5'UTR act: APP 5'UTR luciferase reporter activation | SH-SY5Y APP 5'UTR luciferase reporter, luminescence; zero percent = DMSO vehicle wells | activation, % at 2 µM | 190,000 tested, 1% active | AID 1276;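 active = activation above a set limit, based on mean plus 3 SD of controls, cut at about 140% in these data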
NF-kB neuron act: compounds increasing NF-kB expression in human neuronal cells. NF-kB reporter expression; stronger effect = higher value. fold change at 12.5 µM. 190,000 tested, 1.6% active. AID 1239; in the data active = fold change above about 3.3
STAT3 activator: STAT3 signaling activation | U3A cells, IL-6 STAT3-luciferase reporter, luminescence; 100% = signal with IL-6 EC80 alone | 190,000 tested, 0.91% active | AID 871 | activation (% of control), % at 5.6 µM;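 active = activation above the screen-wide mean of compound activation plus 3 SD, cut at about 130% in these data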
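system = STAT3-luciferase reporter U3A cells | reagent = IL-6 stimulus at 33 ng/mL final | timing = 1 h compound pre-exposure, 6 h IL-6 stimulation, 37 °C | measured by = luminescence | evaluation = % activation versus median of IL-6-stimulated wells | control set = IL-6-only wells as 100% reference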
STAT1 act: activators of IFN-gamma induced STAT1 signaling | NIH 3T3 STAT1-luciferase reporter, luminescence; 100% = IFN-gamma alone, no compound | 200,000 tested, 2.6% active | AID 932 | activation (% of control), % at 5.5 µM;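 active = activation above the screen-wide mean activation plus 3 SD, cut at about 130% in these data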
Each line names hits and unclear results; the compound was inactive in the other large screens.

CCCCCC(=O)N/N=C/c1ccc(N(C)C)cc1	STAT1 act 134
CCOc1ccc(-c2cc(C(=O)O)c3ccccc3n2)c(OCC)c1	STAT3 activator 135.0
S=c1nc(-c2ccccc2)oc2c1CCCC2	NF-kB neuron act 4, STAT1 act 132
Cc1ccc(-c2ccc(CO)o2)cc1N	none
CC(=O)Nc1ccc(NC(=O)Nc2ccc3c(c2)N(C)C(=O)CS3)cc1	none
COc1ccc(C)cc1NC(=O)c1ccccc1NS(=O)(=O)c1ccc(Cl)s1	none
c1csc(CSc2nnc3sc4ccccc4n23)c1	STAT1 act 132
Cc1ccccc1NC(=O)c1onc2c1CCCC2	NF-kB neuron act 3.56, STAT1 act 142.3
NC(=O)c1cc(Cc2ccccc2)sc1NC(=O)c1ccco1	NF-kB neuron act 3.4, STAT1 act 142
N/C(=N\O)c1ccc(NC(=O)c2cccs2)cc1	STAT1 act 130.2
COc1ccc2c(=O)c(-c3ccccc3)coc2c1	APP 5'UTR act 158, NF-kB neuron act 7.3, STAT1 act 130
O=C(CSc1cccc[n+]1[O-])c1ccc(Cl)s1	none
NC(=O)C[n+]1cccc2ccccc21	none
COc1ccccc1-c1nnc(SC)n1C	none
COCCn1c(C)cc(C(=O)CSc2nc3ccccc3s2)c1C	APP 5'UTR act 204
CCCN1CNc2c(c(=O)[nH]c(=S)n2CCc2ccc(OC)c(OC)c2)C1	none
CN(C(=O)COC(=O)CCc1c[nH]c2ccccc12)C(c1ccccc1)c1ccccc1	none
COC(=O)/C(=C/c1c[nH]c2ccccc12)[N+](=O)[O-]	STAT3 activator 134.3
O=C(c1ccc([N+](=O)[O-])cc1[N+](=O)[O-])n1cnc2ccccc21	none
O=C1NC2(CCCCC2)C(=O)N1/N=C/c1ccccc1Br	STAT1 act 131
Cc1ccc(Nc2n[nH]c(C)c2[N+](=O)[O-])c(C)c1	NF-kB neuron act 5.29
Oc1ccc(N=C/C=C/c2cccc(Br)c2)cc1-c1nc2ccccc2s1	STAT1 act 144
CCCn1c(SCC(=O)Nc2ccc(S(=O)(=O)N(C)C)cc2)n[nH]c1=O	none
COc1ccc(C(=O)NCCSc2ccccn2)cc1	APP 5'UTR act 242, NF-kB neuron act 3.9, STAT1 act 153
CCN1CCCc2cc(CN(CCN3CCOCC3)C(=S)Nc3cccc(OC)c3)ccc21	none
CCOc1nc(N2CCOCC2)nc(N2CCOCC2)n1	none
CCOC(=O)COc1ccc(S(=O)(=O)NCc2ccco2)cc1	none
CCOC(=O)N1CCN(C(=O)CSCC(=O)Nc2nc(-c3ccc(OC)cc3)cs2)CC1	none
O=C(Nc1ccc2c(c1)OCCO2)c1ccccn1	STAT1 inh 47, STAT3 blocker 70
CCOC(=O)N1CCC2(CC1)CC(=O)c1c(ccc3oc(C(=O)O)c(C)c13)O2	none
O=C(CN1C(=O)CCC1=O)Nc1cccc2c1C(=O)NC2=O	none
O=C(Nc1cccc(F)c1)Nc1ccccn1	STAT1 act 148
COc1ccc(N2CCN(c3ncnc4c3[nH]c3ccccc34)CC2)cc1	STAT1 inh 40.6, STAT3 blocker 77.2 (no result: APP 5'UTR act)
O=C(Nc1ccc(Cl)c([N+](=O)[O-])c1)c1ccc2c(c1)OCCO2	APP 5'UTR act 168, NF-kB neuron act 3.7, STAT1 act 139
O=C(Cc1ccccc1)NS(=O)(=O)c1ccc(N=NN2CCOCC2)cc1	none
Brc1ccc2[nH]c3c(N4CCc5ccccc5C4)ncnc3c2c1	none
CC(C)(C)c1ccccc1NC(=S)NC1CCCCC1	none
COc1ccc(C(=O)NCC(=O)OCc2ccccc2F)cc1	none
c1ccc(CNc2ncnc3c2oc2ccccc23)nc1	STAT1 act 132
CN(C)S(=O)(=O)Nc1cc(F)cc(F)c1	none
COc1ccc2nc(NC3=NCCC3)sc2c1	STAT1 act 136
CCc1ccc2oc(-c3cc(N=Cc4cccc(OC)c4O)ccc3O)nc2c1	APP 5'UTR act 162, NF-kB neuron act 4.2
COc1cc(/C=N/N=C(N)N)ccc1OCc1ccc(Cl)cc1	APP 5'UTR act 180.1
CCn1nc(C)c(CNC(=O)CCc2nnc(Cc3c[nH]c4ccccc34)o2)c1C	none (no result: NF-kB neuron act)
CN1C(=O)/C(=C\C=C2/CCCN2C)N(C)C1=S	NF-kB neuron act 5.7
COc1ccc(-c2cn3ccc4ccccc4c3n2)cc1	APP 5'UTR act 217, NF-kB neuron act 14
CCOc1ccc(CC(=O)Nc2ccc(NC(=O)c3ccco3)cc2)cc1OCC	none
COc1ccccc1-c1nc(-c2ccc(Br)o2)no1	APP 5'UTR act 218, NF-kB neuron act 6.7, STAT3 activator 159, STAT1 act 157
Clc1cccc(-c2nc(-c3ccccn3)no2)c1	STAT1 inh 54, STAT3 blocker 81
O=C1/C(=C\c2ccc3ccccc3c2)CCCc2ccccc21	NF-kB neuron act 4.83
Cc1cnc(Nc2nc3ccccc3o2)nc1C(=O)Nc1cccc(C(F)(F)F)c1	none
COc1ccc(NC(=O)C2CCCO2)cc1 (stereo not drawn)	none
CN(C)/C=C(\C#N)C(=O)N/N=C(\CC(=O)C(F)(F)F)c1ccco1	none
Cc1ccc(CNC(=O)c2ccc([N+](=O)[O-])o2)cc1	NF-kB neuron act 3.5
CCN(CC)CCn1c2ccccc2c2cnc(N)c(C#N)c21	STAT3 activator 169, STAT1 act 176
COc1ccc2c(c1)NC(c1cc(Cl)cc(Cl)c1O)c1cccn1-2 (stereo not drawn)	NF-kB neuron act 3.73
O=C(/C=C/Nc1ccccc1C(F)(F)F)c1ccco1	APP 5'UTR act 227.9, NF-kB neuron act 6.68
COc1cccc(OC)c1C(=O)Nc1ccc2c(c1)Cc1ccccc1-2	none
CCCc1nnc(SCC(=O)N2CCCC2)n1Cc1ccco1	none
COCCNC(=S)NNc1ccccc1[N+](=O)[O-]	STAT3 activator 136
CCN(Cc1ccncc1)C(=O)CSc1ccc2ccccc2c1	none
Cc1ccc(N=c2sc(C)c(C)n2C)cc1	STAT1 act 133
CC(=O)N1CCc2ccc(S(=O)(=O)N3CCN(C)CC3)cc21	none
O=C(/C=C/Nc1ccc(Oc2ccccc2)cc1)c1ccco1	APP 5'UTR act 163.8, NF-kB neuron act 5.36, STAT1 act 140.1
CC(=O)Nc1ccc(Nc2nc(C)nc3c2oc2ccccc23)cc1	none
O=C(OCc1nc2ccccc2s1)c1cccs1	STAT3 activator 151.2, STAT1 act 136.9
CN(C)c1ccc(NC(=O)C(=O)NCCOc2ccccc2)cc1	none
CC1CCc2cc(F)ccc2N1C(=O)CCl (stereo not drawn)	none
Cc1ccc(NC(=O)Cn2ccc([N+](=O)[O-])n2)cc1C	none

Assay outcomes deposited in PubChem by several laboratories.
